Our source for the Neuroprotection and Hypothermic effect values is ChEMBL document CHEMBL1133728, “Synthesis, structure, and neuroprotective properties of novel imidazolyl nitrones” (J Med Chem, 2000).

The test system of assay [1] is Mus musculus. The experiment in a line: Inhibition of t-BHP (tert-butyl-hydro-peroxide) induced toxicity in mice following 150 mg/Kg i.p. The class given is functional. In outline:
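Male NMRI mice (30–35 g) pretreated ip with 150 mg/kg in 0.2 mL saline/Tween, 30 min before icv injection of 70% t-BHP (22 mg/kg/μl). Lethality checked at 1, 2, 5, 24 h; value is percentage survival at 2 h versus t-BHP-only group; n = 10 per group.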

Assay [2] deals with Mus musculus. Put plainly: In vivo induction of hypothermia in mice following 150 mg/Kg i.p. The class given is functional.

Structures are written as SMILES.

For the molecule `CC(C)(C)/[N+]([O-])=C/c1ccccc1`, in assay [1], the Neuroprotection is recorded as 57%. The molecule further registered a Hypothermic effect in assay [2] of 0.9 °C.
On the same counts, the results for `Cn1c(/C=[N+](\[O-])C(C)(C)C)cnc1-c1ccccc1` are 0% and 0.69 °C.
Taken in the same sequence, the figures for `CC(C)(C)/[N+]([O-])=C/c1c[nH]c(-c2ccoc2)n1` were 30% and 0.78 °C.
On the same counts, the results for `CC(C)(C)/[N+]([O-])=C/c1nc(-c2ccccc2)c[nH]1` are 0% and 1.42 degrees C.
`CC(C)(C)/[N+]([O-])=C/c1c[nH]c(-c2ccsc2)n1`: in assay [1], the Neuroprotection is on record as 40%. This molecule yielded a Hypothermic effect in assay [2] of 0.48 °C.
On the same counts, the results for `CC(C)(C)/[N+]([O-])=C/c1c[nH]c(-c2c[nH]cn2)n1` are 0% and 0.13 °C.
For the molecule `CC(C)(C)/[N+]([O-])=C/c1c[nH]c(-c2ccco2)n1`, in assay [1], the Neuroprotection is 15%. Moreover, the Hypothermic effect in assay [2] came to 0.72 °C.
Taken in the same sequence, the figures for `Cn1cc(/C=[N+](\[O-])C(C)(C)C)nc1-c1ccccc1` were 50% and 0.3 °C.
Taken in the same sequence, the figures for `CC(C)(C)/[N+]([O-])=C/c1c[nH]c(-c2ccc(F)cc2)n1` were 67% and 2.01 °C.
On the same counts, the results for `CC(C)(C)/[N+]([O-])=C/c1c[nH]c(-c2cccc3ccccc23)n1` are 75% and 0.52 °C.
On to `CC(C)(C)/[N+]([O-])=C/c1c[nH]c(-c2ccc3ccccc3c2)n1`, for which, in assay [1], the Neuroprotection amounted to 94%. In assay [2], this molecule returned a Hypothermic effect of 1.62 °C.
On the same counts, the results for `CC(C)(C)/[N+]([O-])=C/c1c[nH]c(-c2ccc(C(F)(F)F)cc2)n1` are 80% and 2.16 °C.
Molecule `CC(C)(C)/[N+]([O-])=C/c1c[nH]c(-c2ccccc2)n1` returned a Neuroprotection in assay [1] of 78%. The same molecule yielded a Hypothermic effect in assay [2] of 0.33 °C.
The molecule `CC(C)(C)/[N+]([O-])=C/c1c[nH]c(-c2cccc(Cl)c2)n1` had a Neuroprotection in assay [1] of 89%. This molecule yielded a Hypothermic effect in assay [2] of 1.66 °C.
For `Cc1ccc(-c2nc(/C=[N+](\[O-])C(C)(C)C)c[nH]2)cc1`, the Neuroprotection in assay [1] was found to be 66%. In assay [2], this molecule returned a Hypothermic effect of 1.24 °C.
On the same counts, the results for `CC(C)(C)/[N+]([O-])=C/c1c[nH]c(-c2ccc(Cl)cc2)n1` are 89% and 1.32 °C.
Taken in the same sequence, the figures for `CC(C)(C)/[N+]([O-])=C/c1c[nH]c(-c2ccc([N+](=O)[O-])cc2)n1` were 93% and 1.89 °C.
On the same counts, the results for `CC(C)(C)/[N+]([O-])=C/c1c[nH]c(-c2cccnc2)n1` are 0% and 0.75 °C.
In assay [1], `CC(C)(C)/[N+]([O-])=C/c1c[nH]c(-c2nccs2)n1` displayed a Neuroprotection of 0%. The Hypothermic effect in assay [2] stood at 0.38 °C.
On the same counts, the results for `CC(C)(C)/[N+]([O-])=C/c1c[nH]c(-c2ccccn2)n1` are 0% and 0.36 °C.
Taken in the same sequence, the figures for `CC(C)(C)/[N+]([O-])=C/c1c[nH]c(-c2ccccc2Cl)n1` were 71% and 1.91 °C.
With `COc1ccc(-c2nc(/C=[N+](\[O-])C(C)(C)C)c[nH]2)cc1`, the Neuroprotection in assay [1] was found to be 53%. The same molecule had a Hypothermic effect in assay [2] of 0.53 degrees C.
On the same counts, the results for `CC(C)(C)/[N+]([O-])=C/c1c[nH]c(-c2ccncc2)n1` are 24% and 0.49 °C.
